The values that follow come from paper PMC2637182 (Journal of the American Chemical Society, 2008).

Common to all, as to assay: Continuous fluorescence kinase assay, kinetic parameters of the substrate
What all share (assay type): biochemical

One assay concerns the target Src (Homo sapiens, UniProt P12931). The following applies: for Km / Vmax: initial slopes, direct fit of ν vs [S], Briggs-Haldane equation, mean ± s.e.m. of triplicate, SEM; for Catalytic Efficiency: kcat/KM (min^-1 μM^-1) normalized to the BTF substrate. The method in brief: (§1)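 Sox-labelled peptide substrates were phosphorylated by the kinase and monitored continuously by fluorescence (λex 360 nm, λem 485 nm) in a fluorometer or a 96-well plate reader. KM and Vmax came from initial slopes, corrected for substrate and product fluorescence, and a direct Briggs-Haldane fit of ν vs [S]. Values are mean ± s.e.m. of triplicates. kcat/KM was normalized to the BTF substrate within each kinase.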

A further assay concerns the target MK2 (Homo sapiens, UniProt P49137). The following applies: initial slopes, direct fit of ν vs [S], Briggs-Haldane equation, mean ± s.e.m. of triplicate, SEM. The method in brief: (§2)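 Sox-containing peptide substrate becomes fluorescent on phosphorylation through Mg2+ chelation-enhanced fluorescence. Fluorescence was read continuously at λex 360 nm and λem 485 nm. Reaction components were simply mixed, and the reaction was run in a fluorometer or in a 96-well fluorescence plate reader. Rates at varied substrate levels were fitted directly as ν vs [S] to the Briggs-Haldane equation. Each was run in triplicate.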

Another assay has as its target PKA (Homo sapiens, UniProt P17612). The settings on record: for Km / Vmax: initial slopes, direct fit of ν vs [S], Briggs-Haldane equation, mean ± s.e.m. of triplicate, SEM. A digest of the protocol:
as §1

For another assay, the target named is Akt1 (Homo sapiens, UniProt P31749). The following applies: initial slopes, direct fit of ν vs [S], Briggs-Haldane equation, mean ± s.e.m. of triplicate, SEM. A digest of the protocol: as §2
The next assay deals with Pim2 (Homo sapiens, UniProt Q9P1W9). The following applies: initial slopes, direct fit of ν vs [S], Briggs-Haldane equation, mean ± s.e.m. of triplicate, SEM.
A further assay concerns the target Abl (Homo sapiens, UniProt P00519). The settings on record: initial slopes, direct fit of ν vs [S], Briggs-Haldane equation, mean ± s.e.m. of triplicate, SEM. The method in brief: as §2
The next assay addresses PKCβI (Homo sapiens, UniProt P05771).
The next assay addresses IRK (Homo sapiens, UniProt P06213). The following applies: for Km / Vmax: initial slopes, direct fit of ν vs [S], Briggs-Haldane equation, mean ± s.e.m. of triplicate, SEM; for Catalytic Efficiency: kcat/KM (min^-1 μM^-1) normalized to the BTF substrate. A digest of the protocol:
as §1

The next assay has as its target PKCδ (Homo sapiens, UniProt Q05655).
Setting [1] is: initial slopes, direct fit of ν vs [S], Briggs-Haldane equation, mean ± s.e.m. of triplicate, NS = Not a Substrate, SEM.

One may read the Km as the concentration of substrate that gives half-maximal velocity. For orientation: Vmax means the top rate of the reaction or transport when substrate is in excess.

Chain of PKCβI (P05771 whole entry): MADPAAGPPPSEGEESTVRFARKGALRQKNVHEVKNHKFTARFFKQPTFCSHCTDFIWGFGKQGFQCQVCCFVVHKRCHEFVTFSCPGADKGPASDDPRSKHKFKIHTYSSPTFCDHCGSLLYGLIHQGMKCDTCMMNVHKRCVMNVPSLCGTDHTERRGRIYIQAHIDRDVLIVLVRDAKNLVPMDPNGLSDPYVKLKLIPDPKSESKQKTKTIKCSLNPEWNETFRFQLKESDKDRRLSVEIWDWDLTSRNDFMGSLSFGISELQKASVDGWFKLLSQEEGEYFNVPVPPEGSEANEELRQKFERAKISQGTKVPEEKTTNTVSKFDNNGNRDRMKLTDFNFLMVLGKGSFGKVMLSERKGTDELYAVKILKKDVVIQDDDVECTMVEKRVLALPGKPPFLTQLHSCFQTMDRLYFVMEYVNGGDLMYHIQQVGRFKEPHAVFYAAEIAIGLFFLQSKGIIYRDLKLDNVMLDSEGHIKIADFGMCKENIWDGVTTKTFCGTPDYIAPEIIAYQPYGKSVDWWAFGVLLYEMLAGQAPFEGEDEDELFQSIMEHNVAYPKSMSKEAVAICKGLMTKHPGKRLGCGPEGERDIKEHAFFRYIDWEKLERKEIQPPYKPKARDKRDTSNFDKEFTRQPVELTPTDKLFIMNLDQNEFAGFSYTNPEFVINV
Chain of IRK (P06213 1012-1310 limits assumed): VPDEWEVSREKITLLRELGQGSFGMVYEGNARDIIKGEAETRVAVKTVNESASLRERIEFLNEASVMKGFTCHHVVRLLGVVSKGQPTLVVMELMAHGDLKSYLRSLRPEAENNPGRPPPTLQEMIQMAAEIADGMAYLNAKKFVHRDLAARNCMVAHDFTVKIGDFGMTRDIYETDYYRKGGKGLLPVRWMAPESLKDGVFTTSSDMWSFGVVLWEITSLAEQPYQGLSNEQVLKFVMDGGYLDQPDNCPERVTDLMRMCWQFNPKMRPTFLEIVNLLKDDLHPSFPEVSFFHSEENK
Chain of PKCδ (Q05655 whole entry): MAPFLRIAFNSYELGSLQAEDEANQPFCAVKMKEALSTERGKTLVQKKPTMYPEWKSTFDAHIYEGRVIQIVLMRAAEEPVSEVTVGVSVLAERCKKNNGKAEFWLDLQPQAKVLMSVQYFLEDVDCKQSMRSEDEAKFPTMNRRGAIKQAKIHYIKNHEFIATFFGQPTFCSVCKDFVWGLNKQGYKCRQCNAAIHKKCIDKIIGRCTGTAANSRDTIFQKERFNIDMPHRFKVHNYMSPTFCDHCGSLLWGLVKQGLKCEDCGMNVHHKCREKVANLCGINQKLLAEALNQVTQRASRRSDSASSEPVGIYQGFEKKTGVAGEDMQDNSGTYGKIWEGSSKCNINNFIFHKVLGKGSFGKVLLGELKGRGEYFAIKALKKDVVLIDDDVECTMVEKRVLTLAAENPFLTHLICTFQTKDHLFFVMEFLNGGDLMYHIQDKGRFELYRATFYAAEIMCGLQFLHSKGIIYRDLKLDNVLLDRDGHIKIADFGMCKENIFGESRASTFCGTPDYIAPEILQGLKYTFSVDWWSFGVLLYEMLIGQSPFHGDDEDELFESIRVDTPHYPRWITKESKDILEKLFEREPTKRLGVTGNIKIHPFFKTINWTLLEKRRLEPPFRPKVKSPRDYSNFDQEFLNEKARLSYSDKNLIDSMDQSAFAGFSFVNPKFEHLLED
Chain of MK2 (P49137 whole entry, species assumed): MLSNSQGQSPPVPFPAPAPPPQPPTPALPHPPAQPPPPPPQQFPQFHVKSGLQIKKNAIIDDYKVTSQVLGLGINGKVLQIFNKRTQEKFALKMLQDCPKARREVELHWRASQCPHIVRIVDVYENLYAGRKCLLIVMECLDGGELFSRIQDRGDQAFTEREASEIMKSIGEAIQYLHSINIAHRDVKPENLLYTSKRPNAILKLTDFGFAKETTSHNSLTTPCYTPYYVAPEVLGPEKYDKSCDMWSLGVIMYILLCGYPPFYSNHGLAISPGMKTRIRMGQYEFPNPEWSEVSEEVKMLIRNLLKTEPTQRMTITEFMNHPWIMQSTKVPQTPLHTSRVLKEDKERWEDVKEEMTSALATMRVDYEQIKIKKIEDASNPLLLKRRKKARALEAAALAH
Chain of Abl (P00519 whole entry, species assumed): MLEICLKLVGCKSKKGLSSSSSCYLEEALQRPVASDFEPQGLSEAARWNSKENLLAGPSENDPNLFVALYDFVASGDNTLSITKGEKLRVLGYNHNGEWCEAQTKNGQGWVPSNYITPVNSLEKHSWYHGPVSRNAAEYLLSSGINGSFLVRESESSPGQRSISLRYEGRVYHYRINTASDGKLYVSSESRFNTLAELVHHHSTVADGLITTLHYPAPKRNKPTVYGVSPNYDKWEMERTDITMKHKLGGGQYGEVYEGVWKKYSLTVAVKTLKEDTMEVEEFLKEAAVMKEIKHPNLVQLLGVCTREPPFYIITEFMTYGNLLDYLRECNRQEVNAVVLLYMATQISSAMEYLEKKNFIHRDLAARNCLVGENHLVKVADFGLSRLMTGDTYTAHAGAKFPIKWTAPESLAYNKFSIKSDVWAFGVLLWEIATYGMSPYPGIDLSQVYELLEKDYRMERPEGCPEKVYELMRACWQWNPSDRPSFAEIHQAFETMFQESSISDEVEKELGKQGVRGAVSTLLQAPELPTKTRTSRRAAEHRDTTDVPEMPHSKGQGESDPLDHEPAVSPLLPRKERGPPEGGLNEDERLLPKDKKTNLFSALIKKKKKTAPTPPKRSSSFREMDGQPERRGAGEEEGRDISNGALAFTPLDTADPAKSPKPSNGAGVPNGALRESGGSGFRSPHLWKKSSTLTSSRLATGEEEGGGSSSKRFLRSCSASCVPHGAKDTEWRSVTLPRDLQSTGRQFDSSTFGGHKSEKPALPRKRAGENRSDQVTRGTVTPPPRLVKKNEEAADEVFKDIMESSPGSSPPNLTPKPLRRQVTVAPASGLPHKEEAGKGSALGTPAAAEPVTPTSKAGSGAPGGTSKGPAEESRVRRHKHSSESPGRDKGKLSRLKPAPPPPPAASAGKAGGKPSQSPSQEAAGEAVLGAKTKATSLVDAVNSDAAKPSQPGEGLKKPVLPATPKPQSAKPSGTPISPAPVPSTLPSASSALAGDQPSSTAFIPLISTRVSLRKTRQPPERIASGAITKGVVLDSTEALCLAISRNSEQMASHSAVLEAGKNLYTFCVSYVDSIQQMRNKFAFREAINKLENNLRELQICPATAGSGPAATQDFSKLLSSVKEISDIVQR
Chain of Pim2 (Q9P1W9 whole entry, species assumed): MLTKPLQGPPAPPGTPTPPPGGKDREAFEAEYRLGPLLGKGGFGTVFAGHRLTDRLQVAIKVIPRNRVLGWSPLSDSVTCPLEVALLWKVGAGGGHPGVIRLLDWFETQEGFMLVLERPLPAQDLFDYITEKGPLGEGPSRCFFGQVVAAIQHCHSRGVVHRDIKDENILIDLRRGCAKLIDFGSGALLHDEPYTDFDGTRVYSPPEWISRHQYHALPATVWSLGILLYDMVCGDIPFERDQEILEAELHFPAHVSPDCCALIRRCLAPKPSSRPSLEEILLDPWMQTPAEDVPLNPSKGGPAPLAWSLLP
Chain of Akt1 (P31749 whole entry, species assumed): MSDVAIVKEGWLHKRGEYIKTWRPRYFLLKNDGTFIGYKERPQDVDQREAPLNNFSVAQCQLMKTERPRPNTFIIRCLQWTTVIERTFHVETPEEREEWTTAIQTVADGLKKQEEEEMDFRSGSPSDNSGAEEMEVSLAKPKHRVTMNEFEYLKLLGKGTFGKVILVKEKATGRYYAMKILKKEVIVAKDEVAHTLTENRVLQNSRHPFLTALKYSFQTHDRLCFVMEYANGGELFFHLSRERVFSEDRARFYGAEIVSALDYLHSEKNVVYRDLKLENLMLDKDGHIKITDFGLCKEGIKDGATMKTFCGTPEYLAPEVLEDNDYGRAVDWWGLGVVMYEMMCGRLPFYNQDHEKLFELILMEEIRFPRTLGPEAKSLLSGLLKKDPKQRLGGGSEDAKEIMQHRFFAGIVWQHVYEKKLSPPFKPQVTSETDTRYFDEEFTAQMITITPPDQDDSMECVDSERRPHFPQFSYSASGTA

On to “Ac-AEE-CSox-IY*GEFEAKKKK-CONH2 [Src RDF]”, for which, on Src, the Michaelis-Menten constant (Km) was found to be 7 ± 1 µM, the maximal velocity (Vmax) is 3.4 ± 0.2 µmol/mg/min and the “Catalytic Efficiency” value stood at 28.
For the substance Ac-AHLQRQLS*I-CSox-HH-CONH2 [MK2 RDF], on MK2, the Km amounted to 1.2 ± 0.2 µM and the Vmax turned out to be 1.3 ± 0.1 µmol/mg/min.
For the substance Ac-ALRRAS*L-CSox-AA-CONH2 [PKA RDF], at PKA, the Michaelis constant (Km) worked out at 2.6 ± 0.3 µM and the maximal velocity (Vmax) worked out at 17.9 ± 0.8 µmol/mg/min. Besides, the “Catalytic Efficiency” value at PKA (kcat/KM (min^-1 μM^-1) normalized to the BTF substrate) was 1.
Turning to “Ac-ARKRERAYS*F-CSox-HHA-CONH2 [Akt1 RDF]”, at Akt1, the Km was found to be 0.69 ± 0.11 µM and the maximal velocity (Vmax) came to 2.5 ± 0.2 µmol/mg/min.
As to “Ac-ARKRRRHPS*G-CSox-PTA-CONH2 [Pim2 RDF]”, on Pim2, the Km was 1.4 ± 0.1 µM and the maximum rate (Vmax) was determined as 0.67 ± 0.02 µmol/mg/min.
As to Ac-E-CSox-IY*AAPFAKKK-CONH2 [Abl RDF], on Abl, the Michaelis constant (Km) amounted to 10.5 ± 1.5 µM and the maximum rate (Vmax) came to 19.1 ± 1.0 µmol/mg/min.
Regarding Ac-LKR-CSox-AS*FKKFA-CONH2 [PKCβI RDF], at PKCβI (Figure S3), the “turnover by the kinase (in words)” value is “excellent substrates”. In addition, at PKCβI (setting [1]), the Michaelis-Menten constant (Km) was 0.81 ± 0.18 µM and the Vmax was determined as 0.76 ± 0.06 µmol/mg/min.
In the case of Ac-LRRAS*L-DPro-Sox-G-CONH2 [PKA BTF], on PKA, the Km came to 2.7 ± 0.4 µM and the maximum rate (Vmax) came to 26.5 ± 1.1 µmol/mg/min.
In the case of “Ac-R-CSox-DY*-Nle-TMQIGKK-CONH2 [IRK RDF]”, on IRK, the Michaelis constant (Km) is 27.1 ± 3.9 µM, the Vmax was 6.3 ± 0.4 µmol/mg/min and the “Catalytic Efficiency” value is given as 1.
In the case of Ac-RKRKGS*F-CSox-YGG-CONH2 [PKCδ RDF], the “turnover by the kinase (in words)” value on PKCδ (Figure S3) is “excellent substrates”. Further, on PKCδ (setting [1]), the Michaelis-Menten constant (Km) was 0.48 ± 0.07 µM and the maximal velocity (Vmax) came out at 0.39 ± 0.02 µmol/mg/min.
Ac-Sox-PEIY*GEFEAKKKK-CONH2 [Src BTF]: on Src, the Michaelis-Menten constant (Km) was found to be 30.7 ± 5.8 µM, the Vmax amounted to 0.54 ± 0.04 µmol/mg/min and the “Catalytic Efficiency” value came out at 1.
In the case of “Ac-Sox-PGDY*-Nle-TMQIGKK-CONH2 [IRK BTF]”, at IRK, the Km is 25.7 ± 0.7 µM, the Vmax was found to be 7.3 ± 2.2 µmol/mg/min and the “Catalytic Efficiency” value is on record as 1.
